How the values were obtained:
HepG2 = assay: Cytotoxicity in human HepG2 cells assessed as reduction in cell viability incubated for 48 hrs by MTT assay; format: functional, cell-based; conditions: HepG2, 48 h
Method in brief: (§1)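 HepG2 and HL60 (ATCC) grown in DMEM with 10% FBS, 2 mM L-glutamine, penicillin/streptomycin, amphotericin B at 37 °C, 5% CO2. Samples dissolved in DMSO, diluted thousandfold in assay. Cells seeded in serum-free medium, treated with serial concentrations 48 h; MTT 4 h, formazan dissolved in acidified isopropanol, A570. Triplicates averaged; viability relative to untreated/vehicle control.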

BT-549 = assay: Growth inhibition of human BT549 cells assessed as cell growth at 10 uM after 48 hrs by sulforhodamine B assay; format: functional; conditions: BT-549, 48 h, read-out: Activity
Method in brief: (§2)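 NCI 60-cell-line panel screen (nine cancer types). Compounds added at single concentration 10^-5 M, cultures incubated 48 h; growth inhibition percentages reported.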

A498 = assay: Growth inhibition of human A498 cells assessed as cell growth at 10 uM after 48 hrs by sulforhodamine B assay; format: functional; conditions: A498, 48 h, read-out: Activity; method in brief: as §2
HT-29 = assay: Growth inhibition of human HT-29 cells assessed as cell growth at 10 uM after 48 hrs by sulforhodamine B assay; format: functional; conditions: HT-29, 48 h, read-out: Activity; method in brief: as §2
DU-145 = assay: Growth inhibition of human DU145 cells assessed as cell growth at 10 uM after 48 hrs by sulforhodamine B assay; format: functional; conditions: DU-145, 48 h, read-out: Activity; method in brief: as §2
HCT-116 = assay: Growth inhibition of human HCT116 cells assessed as cell growth at 10 uM after 48 hrs by sulforhodamine B assay; format: functional; conditions: HCT-116, 48 h, read-out: Activity; method in brief: as §2
SK-MEL-2 = assay: Growth inhibition of human SK-MEL-2 cells assessed as cell growth at 10 uM after 48 hrs by sulforhodamine B assay; format: functional; conditions: SK-MEL-2, 48 h, read-out: Activity; method in brief: as §2
OVCAR-8 = assay: Growth inhibition of human OVCAR8 cells assessed as cell growth at 10 uM after 48 hrs by sulforhodamine B assay; format: functional; conditions: OVCAR-8, 48 h, read-out: Activity; method in brief: as §2
CCRF-CEM = assay: Growth inhibition of human CCRF-CEM cells assessed as cell growth at 10 uM after 48 hrs by sulforhodamine B assay; format: functional; conditions: read-out: Activity; method in brief: as §2
LOX IMVI = assay: Growth inhibition of human LOXIMVI cells assessed as cell growth at 10 uM after 48 hrs by sulforhodamine B assay; format: functional; conditions: read-out: Activity; method in brief: as §2
M14 = assay: Growth inhibition of human M14 cells assessed as cell growth at 10 uM after 48 hrs by sulforhodamine B assay; format: functional; conditions: M14, 48 h, read-out: Activity; method in brief: as §2
SK-OV-3 = assay: Growth inhibition of human SKOV3 cells assessed as cell growth at 10 uM after 48 hrs by sulforhodamine B assay; format: functional; conditions: SK-OV-3, 48 h, read-out: Activity; method in brief: as §2
MCF7 = assay: Growth inhibition of human MCF7 cells assessed as cell growth at 10 uM after 48 hrs by sulforhodamine B assay; format: functional; conditions: MCF7, 48 h, read-out: Activity; method in brief: as §2
OVCAR-5 = assay: Growth inhibition of human OVCAR5 cells assessed as cell growth at 10 uM after 48 hrs by sulforhodamine B assay; format: functional; conditions: OVCAR-5, 48 h, read-out: Activity; method in brief: as §2
EKVX = assay: Growth inhibition of human EKVX cells assessed as cell growth at 10 uM after 48 hrs by sulforhodamine B assay; format: functional; conditions: read-out: Activity; method in brief: as §2
KM12 = assay: Growth inhibition of human KM12 cells assessed as cell growth at 10 uM after 48 hrs by sulforhodamine B assay; format: functional; conditions: KM12, 48 h, read-out: Activity; method in brief: as §2
NCI-H226 = assay: Growth inhibition of human NCI-H226 cells assessed as cell growth at 10 uM after 48 hrs by sulforhodamine B assay; format: functional; conditions: NCI-H226, 48 h, read-out: Activity; method in brief: as §2
NCI/ADR-RES = assay: Growth inhibition of human NCI-ADR-RES cells assessed as cell growth at 10 uM after 48 hrs by sulforhodamine B assay; format: functional; conditions: read-out: Activity; method in brief: as §2
MOLT-4 = assay: Growth inhibition of human MOLT4 cells assessed as cell growth at 10 uM after 48 hrs by sulforhodamine B assay; format: functional; conditions: MOLT-4, 48 h, read-out: Activity; method in brief: as §2
NCI-H23 = assay: Growth inhibition of human NCI-H23 cells assessed as cell growth at 10 uM after 48 hrs by sulforhodamine B assay; format: functional; conditions: NCI-H23, 48 h, read-out: Activity; method in brief: as §2
NCI-H322M = assay: Growth inhibition of human NCI-H322M cells assessed as cell growth at 10 uM after 48 hrs by sulforhodamine B assay; format: functional; conditions: read-out: Activity; method in brief: as §2
IGROV-1 = assay: Growth inhibition of human IGROV1 cells assessed as cell growth at 10 uM after 48 hrs by sulforhodamine B assay; format: functional; conditions: IGROV-1, 48 h, read-out: Activity; method in brief: as §2
HL-60 = assay: Cytotoxicity in human HL60 cells assessed as reduction in cell viability incubated for 48 hrs by MTT assay; format: functional, cell-based; conditions: HL-60, 48 h; method in brief: as §1
HCT-15 = assay: Growth inhibition of human HCT15 cells assessed as cell growth at 10 uM after 48 hrs by sulforhodamine B assay; format: functional; conditions: HCT-15, 48 h, read-out: Activity; method in brief: as §2
HOP-62 = assay: Growth inhibition of human HOP62 cells assessed as cell growth at 10 uM after 48 hrs by sulforhodamine B assay; format: functional; conditions: HOP-62, 48 h, read-out: Activity; method in brief: as §2
NCI-H460 = assay: Growth inhibition of human NCI-H460 cells assessed as cell growth at 10 uM after 48 hrs by sulforhodamine B assay; format: functional; conditions: NCI-H460, 48 h, read-out: Activity; method in brief: as §2
T47D = assay: Growth inhibition of human T47D cells assessed as cell growth at 10 uM after 48 hrs by sulforhodamine B assay; format: functional; conditions: read-out: Activity
Method in brief: (§3)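 NCI 60-cell-line panel from nine tumour types (leukaemia, lung, colon, CNS, melanoma, ovarian, renal, prostate, breast). Each compound was added at one single concentration, and cultures were incubated for 48 h. Results are reported as percent growth inhibition.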

HOP-92 = assay: Growth inhibition of human HOP92 cells assessed as cell growth at 10 uM after 48 hrs by sulforhodamine B assay; format: functional; conditions: HOP-92, 48 h, read-out: Activity; method in brief: as §2
Hs-578T = assay: Growth inhibition of human Hs 578T cells assessed as cell growth at 10 uM after 48 hrs by sulforhodamine B assay; format: functional; conditions: read-out: Activity; method in brief: as §2
SR = assay: Growth inhibition of human SR cells assessed as cell growth at 10 uM after 48 hrs by sulforhodamine B assay; format: functional; conditions: read-out: Activity; method in brief: as §3
HL-60(TB) = assay: Growth inhibition of human HL-60(TB) cells assessed as cell growth at 10 uM after 48 hrs by sulforhodamine B assay; format: functional; conditions: HL-60, 48 h, read-out: Activity
Method in brief: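 Screened by the NCI in its 60-cell-line panel covering nine cancer types, including leukemia. Compounds were added at a single concentration, and the cultures were incubated for 48 h. Results are reported as percent growth inhibition.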

NCI-H522 = assay: Growth inhibition of human NCI-H522 cells assessed as cell growth at 10 uM after 48 hrs by sulforhodamine B assay; format: functional; conditions: NCI-H522, 48 h, read-out: Activity; method in brief: as §2

| Structure (SMILES) | IC50 (HepG2) [nM] | growth at 10 µM (BT-549) [%] | growth at 10 µM (A498) [%] | growth at 10 µM (HT-29) [%] | growth at 10 µM (DU-145) [%] | growth at 10 µM (HCT-116) [%] | growth at 10 µM (SK-MEL-2) [%] | growth at 10 µM (OVCAR-8) [%] | growth at 10 µM (CCRF-CEM) [%] | growth at 10 µM (LOX IMVI) [%] | growth at 10 µM (M14) [%] | growth at 10 µM (SK-OV-3) [%] | growth at 10 µM (MCF7) [%] | growth at 10 µM (OVCAR-5) [%] | growth at 10 µM (EKVX) [%] | growth at 10 µM (KM12) [%] | growth at 10 µM (NCI-H226) [%] | growth at 10 µM (NCI/ADR-RES) [%] | growth at 10 µM (MOLT-4) [%] | growth at 10 µM (NCI-H23) [%] | further results |
| --- | --- | --- | --- | --- | --- | --- | --- | --- | --- | --- | --- | --- | --- | --- | --- | --- | --- | --- | --- | --- | --- |
| CCOc1ccc(-n2nc(C(=O)Nc3ccc(OC)c(O)c3)nc2-c2cc(OC)c(OC)c(OC)c2)cc1 | 13600 | 103 | 111 | 99.2 | 98.5 | 96.7 | 96 | 78.7 | 89.5 | 90.6 | 103 | 112 | 90.9 | 102 | 95.7 | 92.8 | 96.5 | 86.4 | 74.9 | 86.1 | growth at 10 µM (NCI-H322M): 84.7%; growth at 10 µM (IGROV-1): 95.2%; IC50 (HL-60): > 100000 nM; growth at 10 µM (HCT-15): 97.2%; growth at 10 µM (HOP-62): 99.3%; growth at 10 µM (NCI-H460): 97.6%; growth at 10 µM (T47D): 88.8%; growth at 10 µM (HOP-92): 68.1%; growth at 10 µM (Hs-578T): 86.8%; growth at 10 µM (SR): 68.5%; growth at 10 µM (HL-60(TB)): 94.3%; growth at 10 µM (NCI-H522): 70.3% |
| CCOc1ccc(-n2nc(C(=O)NCc3cc(F)cc(F)c3)nc2-c2cc(OC)c(OC)c(OC)c2)cc1 | 1410 | 68.7 | 64.4 | 61.7 | 86.9 | 49.7 | 65.5 | 75 | 85.6 | 66.6 | 65.2 | 76 | 44.3 | 85 | 62.8 | 65.8 | 65.2 | 61.7 | 45.1 | 81.8 | growth at 10 µM (NCI-H322M): 61.5%; growth at 10 µM (IGROV-1): 62.5%; IC50 (HL-60): 950 nM; growth at 10 µM (HCT-15): 61%; growth at 10 µM (HOP-62): 75.2%; growth at 10 µM (NCI-H460): 66.1%; growth at 10 µM (T47D): 44.1%; growth at 10 µM (HOP-92): 61.1%; growth at 10 µM (Hs-578T): 75.7%; growth at 10 µM (SR): 64%; growth at 10 µM (HL-60(TB)): 61.4%; growth at 10 µM (NCI-H522): 50.9% |

— ChEMBL document CHEMBL4138126, “Synthesis, antiproliferative, anti-tubulin activity, and docking study of new 1,2,4-triazoles as potential combretastatin analogues” (Eur J Med Chem, 2017)
